Results reported in ChEMBL document CHEMBL2062525, “Substituted 3-(5-imidazo[2,1-b]thiazolylmethylene)-2-indolinones and analogues: synthesis, cytotoxic activity, and study of the mechanism of action” (J Med Chem, 2012).
The source made the active and inactive calls.

Experiments:
[1] = Inhibition of bovine brain tubulin assembly after 20 mins; set-up: species or system Bos taurus
[2] = Cytotoxicity against human breast cancer cells after 48 hrs; type: functional; conditions: Cancer cell lines
How it was run: (§1)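 NCI 60-cell panel subpanel lines; compounds first screened at a single 10−5 M, then those passing threshold tested in five-concentration assay over 10−9 to 10−4 M (some to 10−3 M), 48 h exposure. Growth relative to untreated control measured as cell protein; GI50, TGI and LC50 derived; some values are means of two experiments.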

HT-29 [3] = test: Induction of apoptosis in human HT-29 cells assessed as nuclear fragmentation by propidium iodide staining method; type: functional, cell-based
How it was run: (§2)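 HT-29 cells on glass coverslips (1×10^4 cells/cm2), treated 24 h; fixed in 3% paraformaldehyde, ethanol-permeabilized; nuclei stained with PI and viewed by laser scanning confocal microscopy for chromatin condensation and nuclear fragmentation; representative of three experiments.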

Bos taurus = organism: Bos taurus; test: Displacement of [3H]colchicine from bovine brain tubulin at 5 uM after 10 mins
[4] = molecular target: Mitogen-activated protein kinase; ERK1/ERK2 (Homo sapiens) (UniProt P27361+P28482); test: Inhibition of ERK1/2 phosphorylation at Thr202/Tyr204 in human HeLa cells at 1 uM after 3 hrs by Western blotting analysis; type: cell-based
Sequence of Mitogen-activated protein kinase; ERK1/ERK2 (Homo sapiens) (P27361 whole entry, looked up): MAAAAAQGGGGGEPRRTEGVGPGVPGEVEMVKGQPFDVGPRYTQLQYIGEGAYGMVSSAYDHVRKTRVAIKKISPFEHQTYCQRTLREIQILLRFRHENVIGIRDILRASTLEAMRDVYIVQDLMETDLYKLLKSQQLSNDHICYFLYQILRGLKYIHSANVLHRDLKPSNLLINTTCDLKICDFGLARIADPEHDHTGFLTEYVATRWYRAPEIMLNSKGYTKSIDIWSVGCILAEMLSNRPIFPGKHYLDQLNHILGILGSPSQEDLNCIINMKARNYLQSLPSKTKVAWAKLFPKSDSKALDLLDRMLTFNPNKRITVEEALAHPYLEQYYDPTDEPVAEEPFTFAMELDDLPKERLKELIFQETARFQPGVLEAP
Sequence of Mitogen-activated protein kinase; ERK1/ERK2 (Homo sapiens) (P28482 whole entry, looked up): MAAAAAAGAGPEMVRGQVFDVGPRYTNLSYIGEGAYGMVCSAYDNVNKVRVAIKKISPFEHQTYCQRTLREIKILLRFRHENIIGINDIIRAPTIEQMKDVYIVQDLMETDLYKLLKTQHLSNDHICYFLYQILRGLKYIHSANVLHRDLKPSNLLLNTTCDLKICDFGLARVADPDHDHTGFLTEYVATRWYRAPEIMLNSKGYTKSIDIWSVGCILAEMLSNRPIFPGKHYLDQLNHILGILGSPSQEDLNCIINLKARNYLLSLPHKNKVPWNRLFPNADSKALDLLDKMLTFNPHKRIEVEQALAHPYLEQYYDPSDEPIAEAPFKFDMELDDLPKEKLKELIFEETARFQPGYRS
How it was run: (§3)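 HeLa cells in RPMI 1640 with 10% FBS, treated 3 h at 1 μM. Lysates centrifuged 15,000 × g 15 min; 80 μg protein per lane by SDS-PAGE, nitrocellulose transfer, phospho-specific and total primary antibodies, peroxidase anti-rabbit secondary, ECL chemiluminescence.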

HT-29 [5] = test: Induction of apoptosis in human HT-29 cells assessed as increase in early apoptotic cells after 24 hrs by annexin-V-FLUOS and propidium iodide staining based flow cytometry (reference value: 3.9%); type: functional
[6] = Cytotoxicity against human ovarian cancer cells after 48 hrs; type: functional; conditions: Cancer cell lines; how it was run: as §1
[7] = Cytotoxicity against human prostate cancer cells after 48 hrs; type: functional; conditions: Cancer cell lines
How it was run: (§4)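 NCI 60-cell panel (subpanels include leukemia and prostate). […] Percent growth relative to untreated control; some repeats averaged over two experiments.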

[8] = Cytotoxicity against human leukemia cells after 48 hrs; type: functional; conditions: Leukemia cell; how it was run: as §4
[9] = molecular target: c-Jun N-terminal kinase, JNK (Homo sapiens) (UniProt P45983+P53779+P45984); test: Inhibition of JNK phosphorylation at Thr183/Tyr185 in human HeLa cells at 1 uM after 3 hrs by Western blotting analysis; type: cell-based; how it was run: as §3
[10] = Cytotoxicity against human COLON cells after 48 hrs; type: functional; how it was run: as §1
HT-29 [11] = test: Induction of apoptosis in human HT-29 cells at 100 nM after 24 hrs by trypan blue exclusion assay; type: functional, cell-based
How it was run: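 HT-29 cells plated at 2×10^4 cells/cm2, treated 24 h in triplicate (DMSO 0.01%; DMSO-only controls); viable cells counted by trypan blue exclusion; mean ± s.e.m. of three determinations.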

[12] = Cytotoxicity against human CNS cancer cells after 48 hrs; type: functional; conditions: Cancer cell lines; how it was run: as §1
[13] = Cytotoxicity against human melanoma cells after 48 hrs; type: functional; conditions: Melanoma cell; how it was run: as §1
[14] = Cytotoxicity against human renal cancer cells after 48 hrs; type: functional; conditions: Cancer cell lines; how it was run: as §1
HT-29 [15] = test: Induction of apoptosis in human HT-29 cells assessed as chromatin condensation by propidium iodide staining method; type: functional, cell-based; how it was run: as §2
HT-29 [16] = test: Cell cycle arrest in human HT-29 cells assessed as increase of cell population at G2/M phase at 100 nM after 24 hrs by flow cytometry; type: functional, cell-based
How it was run: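 HT-29 cells in RPMI 1640 with 10% FBS, 2 mM L-glutamine, 37 °C, 5% CO2; treated 24 h, DMSO 0.01% in medium. Fixed in 70% ethanol at −20 °C ≥12 h, RNase A (10 μg/mL) 30 min at 37 °C, DNA stained with PI (50 μg/mL), flow cytometry; one experiment representative of three.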

HT-29 [17] = test: Induction of apoptosis in human HT-29 cells assessed as increase in caspase activity at 500 nM after 48 hrs by fluorometry; type: functional, cell-based
How it was run: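 Cells exposed 48 h to 500 nM; DEVD-cleaving caspase (DEVDase) activity measured fluorometrically in cell extracts; mean ± s.e.m. of four determinations.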

NSCLC = test: Cytotoxicity against human NSCLC cells after 48 hrs; type: functional; how it was run: as §1
HT-29 [18] = test: Induction of cell cycle arrest in human HT-29 cells assessed as increase in p21 expression after 24 hrs by immunofluorescence confocal microscopy; type: functional, cell-based
How it was run: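 On coverslips, HT-29 cells were treated 24 h, fixed with 3% paraformaldehyde, permeabilized with 70% ice-cold ethanol, stained with anti-p21 then FITC secondary (1 h, room temperature each), nuclei counterstained with PI; confocal microscopy; representative of three experiments.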

[19] = molecular target: AMP-activated protein kinase, AMPK (Homo sapiens) (UniProt P54646+O43741+P54619+Q9UGJ0+Q9Y478+Q13131+Q9UGI9); test: Inhibition of AMPK phosphorylation at Thr172 in human HeLa cells at 1 uM after 3 hrs by Western blotting analysis; type: cell-based; how it was run: as §3
[20] = molecular target: Serine/threonine-protein kinase mTOR (Homo sapiens) (UniProt P42345); test: Inhibition of mTOR phosphorylation at ser2448 in human HeLa cells at 1 uM after 3 hrs by Western blotting analysis; type: cell-based; how it was run: as §3
HeLa = test: Inhibition of Akt phosphorylation at ser473 in human HeLa cells at 1 uM after 3 hrs by Western blotting analysis; type: cell-based; how it was run: as §3
[21] = molecular target: MAP kinase p38 (Homo sapiens) (UniProt O15264+Q15759+Q16539+P53778); test: Inhibition of p38 phosphorylation at Thr180/Tyr182 in human HeLa cells at 1 uM after 3 hrs by Western blotting analysis; type: cell-based; how it was run: as §3
[22] = read-out: LC50 (the source's name)

With `COc1ccc2c(c1)/C(=C\c1c(-c3ccccn3)nc3sccn13)C(=O)N2` the IC50 [1] was 9.1 µM, the GI50 [2] was 0.04 µM and the LC50 [2] was 46.8 µM. The TGI [2] was 8.32 µM, the Activity (HT-29 [3]) was “Active” and the inhibition (Bos taurus) was 36%. The inhibition [4] was “Active”, the Activity (HT-29 [5]) was 23% and the GI50 [6] was 0.04 µM. The LC50 (concentration killing 50% of starting cells) [6] was 17 µM, the TGI [6] was 2.19 µM and the GI50 [7] was 0.03 µM. For the same compound, the TGI [7] was 3.98 µM, the GI50 [8] was 0.02 µM and the inhibition [9] was “Active”. The LC50 (concentration giving 50% net cell kill) [10] was 15.1 µM, the TGI [10] was 1.35 µM and the Activity (HT-29 [11]) was “Active”. For the same compound, the GI50 [12] was 0.03 µM, the LC50 [12] was 34.7 µM and the TGI [12] was 2.57 µM. It also gave a GI50 [13] of 0.02 µM, a TGI [13] of 6.76 µM and a CC50 [13, 22] of 38.9 µM. The GI50 [14] was 0.07 µM, the TGI [14] was 4.68 µM and the CC50 [14, 22] was 28.8 µM. For the same compound, the Activity (HT-29 [15]) was “Active”, the Activity (HT-29 [16]) was “Active” and the Activity (HT-29 [17]) was “Active”. For the same compound, the GI50 (NSCLC) was 0.11 µM, the LC50 (NSCLC) was 39.8 µM and the TGI (NSCLC) was 6.46 µM. For the same compound, the Activity (HT-29 [18]) was “Active”, the inhibition [19] was “Active” and the inhibition [20] was “inactive”. The inhibition (HeLa) was “Active” and the inhibition [21] was “Active”.
